# From ChEMBL document CHEMBL1177699, “Identification and functional characterization of a stable, centrally active derivative of the neurotensin (8-13) fragment as a potential first-in-class analgesic” (J Med Chem, 2010)
# Numbered stars: 1 amine (or outer) side, 2 acyl side, 3 side chain; on linkers, the order of the positions; unused ones are H or OH. Square brackets hold non-standard residues; d marks the D form. Peptide text beside a SMILES is read from it. * marks the point of attachment. X9 = C[C@@H](CCCC[N+](C)(C)C)C(=O)*; NMe5Ava = CN(CCCCC(=O)[*:2])[*:1]; X10 = C[C@@H](CCCCCN(C)C)C(=O)*; X8 = C[C@@H](CCCNC(=N)N)C(=O)*; X4 = C[C@@H](CCCCN(C)C)C(=O)*; Tle = CC(C)(C)[C@H](N)C(=O)O; X5 = CCN1CCN(CCCCC(=O)*)C1=N; X11 = C[C@@H](CCCCCN)C(=O)*; X7 = C/N=C(\NC)NCCCCC(=O)*; X2 = O=C(CCCCNC1=NCCN1)*; X3 = CNCCC[C@H](C)C(=O)*; Ahp = NCCCCCCC(=O)O; X6 = CNCCCCCCC(=O)*; Ahx = NCCCCCC(=O)O; Ava = NCCCCC(=O)O
# Key:
# Rattus norvegicus [1] = test: Analgesic activity in Sprague-Dawley rat assessed as maximal possible effect paw at 10 mg/kg, ip by hot plate assay; type: functional; conditions: route intraperitoneal
# How it was run: (§1)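 Male Sprague-Dawley rats (240–280 g), 10 mg/kg i.p. (morphine 5 mg/kg, saline controls). Hotplate held at 53.0±0.2°C; latency to hind-paw lift, nibble or shake at serial time points, 30 s cut-off. %MPE from pre- and post-drug latencies; endpoints are maximal %MPE, duration at 100% MPE and area under the response curve. n ≥ 6.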
# Rattus norvegicus [2] = test: Analgesic activity in ip dosed Sprague-Dawley rat assessed as paw withdrawal latency by hot plate assay; type: functional; how it was run: as §1
Compound,MPE (Rattus norvegicus [1]) [%],Duration at 100% MPE (Rattus norvegicus [2]) [min]
CC(C)C[C@H](NC(=O)[C@@H](NC(=O)[C@H](Cc1ccc(O)cc1)NC(=O)[C@@H]1CCCN1C(=O)[C@H](CCCNC(=N)N)NC(=O)CCCCCCN)C(C)(C)C)C(=O)O (H-[Ahp]RPY[Tle]L-OH),100,60
CC(C)C[C@H](NC(=O)[C@@H](NC(=O)[C@H](Cc1ccc(O)cc1)NC(=O)[C@@H]1CCCN1C(=O)[C@H](CCCNC(=N)N)NC(=O)CCCCCN)C(C)(C)C)C(=O)O (H-[Ahx]RPY[Tle]L-OH),48,0
CC(C)C[C@H](NC(=O)[C@@H](NC(=O)[C@H](Cc1ccc(O)cc1)NC(=O)[C@@H]1CCCN1C(=O)[C@H](CCCNC(=N)N)NC(=O)CCCCN)C(C)(C)C)C(=O)O (H-[Ava]RPY[Tle]L-OH),51.69,0
CNCCCCC(=O)N[C@@H](CCCNC(=N)N)C(=O)N1CCC[C@H]1C(=O)N[C@@H](Cc1ccc(O)cc1)C(=O)N[C@H](C(=O)N[C@@H](CC(C)C)C(=O)O)C(C)(C)C (NMe5Ava-RPY[Tle]L-OH),100,120
CC(C)C[C@H](NC(=O)[C@@H](NC(=O)[C@H](Cc1ccc(O)cc1)NC(=O)[C@@H]1CCCN1C(=O)[C@H](CCCNC(=N)N)NC(=O)CCCCNC1=NCCN1)C(C)(C)C)C(=O)O (X2-RPY[Tle]L-OH),76.4,0
CNCCC[C@H](C)C(=O)N[C@@H](CCCNC(=N)N)C(=O)N1CCC[C@H]1C(=O)N[C@@H](Cc1ccc(O)cc1)C(=O)N[C@H](C(=O)N[C@@H](CC(C)C)C(=O)O)C(C)(C)C (X3-RPY[Tle]L-OH),82.4,0
CC(C)C[C@H](NC(=O)[C@@H](NC(=O)[C@H](Cc1ccc(O)cc1)NC(=O)[C@@H]1CCCN1C(=O)[C@H](CCCNC(=N)N)NC(=O)[C@@H](C)CCCCN(C)C)C(C)(C)C)C(=O)O (X4-RPY[Tle]L-OH),84.9,0
CCN1CCN(CCCCC(=O)N[C@@H](CCCNC(=N)N)C(=O)N2CCC[C@H]2C(=O)N[C@@H](Cc2ccc(O)cc2)C(=O)N[C@H](C(=O)N[C@@H](CC(C)C)C(=O)O)C(C)(C)C)C1=N (X5-RPY[Tle]L-OH),80.48,0
CNCCCCCCC(=O)N[C@@H](CCCNC(=N)N)C(=O)N1CCC[C@H]1C(=O)N[C@@H](Cc1ccc(O)cc1)C(=O)N[C@H](C(=O)N[C@@H](CC(C)C)C(=O)O)C(C)(C)C (X6-RPY[Tle]L-OH),59.32,0
C/N=C(\NC)NCCCCC(=O)N[C@@H](CCCNC(=N)N)C(=O)N1CCC[C@H]1C(=O)N[C@@H](Cc1ccc(O)cc1)C(=O)N[C@H](C(=O)N[C@@H](CC(C)C)C(=O)O)C(C)(C)C (X7-RPY[Tle]L-OH),92.28,0
CC(C)C[C@H](NC(=O)[C@@H](NC(=O)[C@H](Cc1ccc(O)cc1)NC(=O)[C@@H]1CCCN1C(=O)[C@H](CCCNC(=N)N)NC(=O)[C@@H](C)CCCNC(=N)N)C(C)(C)C)C(=O)O (X8-RPY[Tle]L-OH),48.52,0
CC(C)C[C@H](NC(=O)[C@@H](NC(=O)[C@H](Cc1ccc(O)cc1)NC(=O)[C@@H]1CCCN1C(=O)[C@H](CCCNC(=N)N)NC(=O)[C@@H](C)CCCC[N+](C)(C)C)C(C)(C)C)C(=O)O.[Cl-] (X9-RPY[Tle]L-OH),67.2,15
CC(C)C[C@H](NC(=O)[C@@H](NC(=O)[C@H](Cc1ccc(O)cc1)NC(=O)[C@@H]1CCCN1C(=O)[C@H](CCCNC(=N)N)NC(=O)[C@@H](C)CCCCCN(C)C)C(C)(C)C)C(=O)O (X10-RPY[Tle]L-OH),60.94,0
CC(C)C[C@H](NC(=O)[C@@H](NC(=O)[C@H](Cc1ccc(O)cc1)NC(=O)[C@@H]1CCCN1C(=O)[C@H](CCCNC(=N)N)NC(=O)[C@@H](C)CCCCCN)C(C)(C)C)C(=O)O (X11-RPY[Tle]L-OH),100,45
